Hit rate of the full screen: of about 20,000 compounds, about 25 (0.1%) were called active.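 How the source made its calls: active means mean replicate protection from cytokine-induced ATP loss at least 50% and at least 75% of replicates each reaching 50%; inconclusive means meets only one of the two criteria, mean or replicate share; inactive means fails both the mean and replicate share criteria.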 The entries come from a sample that favours actives as a whole.

A short description of this assay: preservation of ATP in cytokine-treated beta cells – cell-based, ATP luminescence, single point, primary screen (AID 488910). The note with it: INS-1E cytokine-induced death, 48 h, at 10 µM, stronger effect = higher value, normalised: neutral wells 0, positive control 100. An outline of the steps: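 assay system = INS-1E rat insulinoma cells | amount = 8000 cells per well | medium = phenol-red-free RPMI with 5% fetal bovine serum | doses = one compound concentration, pin transfer | timing = 48 h cytokine plus compound treatment, 10 min reagent incubation | also added = IL-1β, TNF-α and IFN-γ cytokine mix | signal = CellTiter-Glo luminescence measuring cellular ATP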
On to `C[C@H]1CN([C@@H](C)CO)C(=O)c2cc(NC(=O)Cn3cnnn3)ccc2O[C@H]1CN(C)Cc1ccc(C(=O)O)cc1`, for which the protection from cytokine-induced ATP loss was 1.96% (inactive).
The figure for `C[C@H]1CN([C@@H](C)CO)C(=O)c2cc(NS(=O)(=O)c3cccs3)ccc2O[C@@H]1CN(C)C(=O)Nc1ccccc1` is 10.2% (inactive); for `C[C@H]1CN([C@@H](C)CO)C(=O)Cc2cc(NC(=O)Nc3cccc4ccccc34)ccc2O[C@@H]1CN(C)S(=O)(=O)c1cn(C)cn1` it is 4.42% (inactive).
The figure for `C[C@H]1CN([C@@H](C)CO)C(=O)Cc2cc(NC(=O)Nc3ccc(F)cc3)ccc2O[C@H]1CN(C)C(=O)Nc1ccc(C(F)(F)F)cc1` is -14.8% (inactive); for `CC(C)NC(=O)Nc1ccc2c(c1)C(=O)N([C@@H](C)CO)C[C@@H](C)[C@H](CN(C)Cc1ccc(Cl)c(Cl)c1)O2` it is -9.43% (inactive); for `CC(C)NC(=O)N(C)C[C@H]1Oc2c(NS(C)(=O)=O)cccc2C(=O)N([C@@H](C)CO)C[C@H]1C` it is 12.8% (inactive).
The figure for `C[C@@H]1CN([C@@H](C)CO)C(=O)c2cc(NC(=O)C3CCCCC3)ccc2O[C@@H]1CN(C)Cc1ccc(C(=O)O)cc1` is 3.82% (inactive); for `C[C@H](CO)N1C[C@H](C)[C@H](CN(C)S(C)(=O)=O)Oc2ccc(NC(=O)Nc3ccc(F)cc3)cc2C1=O` it is 2.55% (inactive).
In the case of `C[C@H](CO)N1C[C@H](C)[C@H](CN(C)Cc2ccc(Oc3ccccc3)cc2)Oc2c(NC(=O)CCCCCC(=O)Nc3ccccc3N)cccc2C1=O`, the protection from cytokine-induced ATP loss was -9.83% (inactive).
The figure for `CC(C)NC(=O)N(C)C[C@H]1Oc2ccc(NC(=O)Cn3cnnn3)cc2CC(=O)N([C@H](C)CO)C[C@H]1C` is -1.35% (inactive); for `C[C@@H]1CN([C@H](C)CO)C(=O)Cc2cc(NC(=O)c3ccncc3)ccc2O[C@@H]1CN(C)Cc1ccncc1` it is 13.2% (inactive).
The figure for `COc1ccc(S(=O)(=O)N(C)C[C@H]2Oc3ccc(NC(=O)Nc4c(C)noc4C)cc3CC(=O)N([C@@H](C)CO)C[C@H]2C)cc1` is 6.69% (inactive); for `C[C@@H]1CN([C@@H](C)CO)C(=O)c2cccc(NS(=O)(=O)c3ccc(Cl)cc3)c2O[C@@H]1CN(C)Cc1ccccc1` it is -3.08% (inactive).
The figure for `C[C@@H]1CN([C@H](C)CO)C(=O)c2cccc(NC(=O)CCCCCC(=O)Nc3ccccc3N)c2O[C@H]1CN(C)CC1CCCCC1` is 4.11% (inactive).
Consider `C[C@@H]1CCCCO[C@H](CN(C)Cc2ccccc2)[C@@H](C)CN([C@H](C)CO)C(=O)c2cc(NC(=O)Cc3ccccc3)ccc2O1`, for which the protection from cytokine-induced ATP loss is -13% (inactive).
The figure for `Cc1ccc(S(=O)(=O)Nc2ccc3c(c2)C(=O)N([C@H](C)CO)C[C@H](C)[C@H](CN(C)Cc2ccc(C(=O)Nc4ccccc4N)cc2)OCCCC[C@@H](C)O3)cc1` is 1.83% (inactive); for `C[C@@H]1CN([C@H](C)CO)C(=O)c2cc(NC(=O)CCCCCC(=O)Nc3ccccc3N)ccc2O[C@H]1CN(C)C(=O)Nc1ccc(C(F)(F)F)cc1` it is 1.3% (inactive).
Turning to `O=C(NO)c1cccc(C(=O)N/N=C/c2c(F)c(F)c(F)c(F)c2F)c1`, the protection from cytokine-induced ATP loss was -2.52% (inactive).
Consider `COc1cc(/C=N\NC(=O)CCCCCCC(=O)NO)c(Br)cc1O`, for which the protection from cytokine-induced ATP loss was 77.6% (active).
The figure for `COc1ccc(S(=O)(=O)Nc2ccc3c(c2)CC(=O)N([C@H](C)CO)C[C@@H](C)[C@@H](CN(C)C(=O)Nc2cccc4ccccc24)O3)cc1` is 0.838% (inactive); for `C[C@@H]1CCCCO[C@H](CN(C)S(=O)(=O)c2ccccc2)[C@@H](C)CN([C@H](C)CO)C(=O)c2cc(NC(=O)Nc3ccc(F)cc3)ccc2O1` it is -6.46% (inactive).
The figure for `Cc1noc(C)c1NC(=O)Nc1ccc2c(c1)C(=O)N([C@H](C)CO)C[C@@H](C)[C@H](CN(C)Cc1ccncc1)O2` is 3.35% (inactive); for `C[C@@H]1CN([C@H](C)CO)C(=O)Cc2cc(NC(=O)C3CCCCC3)ccc2O[C@@H]1CN(C)Cc1ccc(C(F)(F)F)cc1` it is -23.1% (inactive).
The figure for `O=C(N/N=C/c1c[nH]c2ccccc12)c1ccccc1O` is -18.7% (inactive).
Regarding `Cc1ccc(S(=O)(=O)N(C)C[C@H]2Oc3c(NS(=O)(=O)c4cccs4)cccc3C(=O)N([C@@H](C)CO)C[C@@H]2C)cc1`, the protection from cytokine-induced ATP loss is -3.52% (inactive).
The figure for `Cc1ccc(S(=O)(=O)N(C)C[C@@H]2Oc3c(NC(=O)c4ccncc4)cccc3C(=O)N([C@@H](C)CO)C[C@@H]2C)cc1` is 11.7% (inactive).
The figure for `C[C@@H]1CN([C@@H](C)CO)C(=O)Cc2cc(NC(=O)C3CCCCC3)ccc2O[C@@H]1CN(C)C(=O)Nc1ccc(C(F)(F)F)cc1` is -12.7% (inactive); for `Cc1ccc(S(=O)(=O)N(C)C[C@@H]2Oc3ccc(N(C)C)cc3C(=O)N([C@@H](C)CO)C[C@H]2C)cc1` it is -1.09% (inactive); for `C[C@@H]1CN([C@H](C)CO)C(=O)c2cccc(NS(=O)(=O)c3ccc(F)cc3)c2O[C@@H]1CN(C)S(=O)(=O)c1ccc(Cl)cc1` it is 0.697% (inactive).
For `Cc1ccc(S(=O)(=O)N(C)C[C@@H]2Oc3ccc(NC(=O)c4ccncc4)cc3CC(=O)N([C@H](C)CO)C[C@H]2C)cc1`, the protection from cytokine-induced ATP loss is -0.881% (inactive).
The figure for `CC(C)NC(=O)Nc1ccc2c(c1)C(=O)N([C@H](C)CO)C[C@H](C)[C@@H](CN(C)S(C)(=O)=O)OCCCC[C@@H](C)O2` is 1.03% (inactive).

The record behind these values is PubChem BioAssay AID488910 (Broad Institute, 2010).
